Measurements as given in ChEMBL document CHEMBL1133253, “Improved antibacterial activities of coumarin antibiotics bearing 5',5'-dialkylnoviose: biological activity of RU79115” (Bioorg Med Chem Lett, 2000).
Converted amounts (≈) assume the structure as drawn.

What was measured:
Enterococcus faecium [1] = experiment: Tested for in vitro antibacterial activity against Enterococcus faecium 02D31P2 vancomycin teicoplanin erythromycin resistance phenotype; assay type: functional
Staphylococcus aureus [2] = experiment: IC50 was determined for gyrase B of Staphylococcus aureus against novobiocin (0.5 mg/mL) as reference; IC50nov/IC50comp
[3] = test system: Staphylococcus epidermidis; experiment: Tested for in vitro antibacterial activity against Staphylococcus epidermidis 012GO42 oxacillin resistance phenotype; assay type: functional
Staphylococcus aureus [4] = experiment: Tested for in vitro antibacterial activity against Staphylococcus aureus 011 HT3 phenotype; assay type: functional
Staphylococcus aureus [5] = experiment: Tested for in vitro antibacterial activity against Staphylococcus aureus 011 GO64 ofloxacin oxacillin erythromycin resistance phenotype; assay type: functional
Streptococcus pyogenes [6] = experiment: Tested for in vitro antibacterial activity against Streptococcus pyogenes O2A1UC1 phenotype; assay type: functional
Staphylococcus aureus [7] = experiment: Tested for in vitro antibacterial activity against Staphylococcus aureus 011 HT1 novobiocin resistance phenotype; assay type: functional
[8] = Tested for Tmax value at the dose of 10 mg/kg when administered perorally in mouse; assay type: ADME, organism-based; parameters: dose 10 mg/kg, route oral; settings: in vivo, po
Procedure, shortened: (§1)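 Mouse pharmacokinetics used 10 mg/kg given IV and PO. Tmax and Cmax (µg/ml) come from oral dosing, half-life is in hours, and oral bioavailability is F%.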

[9] = Tested for bioavailability of the compound; assay type: ADME, organism-based; settings: mouse, in vivo; procedure, shortened: as §1
[10] = Tested for half life at the dose of 10 mg/kg when administered intravenously; assay type: ADME, organism-based; parameters: dose 10 mg/kg, route intravenous; settings: mouse, in vivo, iv; procedure, shortened: as §1
[11] = Tested for Cmax value at the dose of 10 mg/kg when administered perorally in mouse; assay type: ADME, organism-based; parameters: dose 10 mg/kg, route oral; settings: in vivo, po; procedure, shortened: as §1
Enterococcus faecium [12] = experiment: Minimum inhibitory concentration of the orally administered compound evaluated against vancomycin resistant Enterococci faecium D3HT12 strain in mice; assay type: functional
Enterococcus [13] = experiment: Minimum inhibitory concentration evaluated against enterococci species resistant to vancomycin [65]*; assay type: functional
Enterococcus [14] = experiment: Minimum inhibitory concentration evaluated against enterococci species resistant to vancomycin and teicoplanin [17]*; assay type: functional
Enterococcus [15] = experiment: Minimum inhibitory concentration evaluated against enterococci species susceptible to vancomycin [26]*; assay type: functional
Enterococcus faecalis = experiment: Minimum inhibitory concentration of the orally administered compound evaluated against Enterococci faecalis D2HT6 strain in mice; assay type: functional
Enterococcus faecium [16] = experiment: Minimum inhibitory concentration of the orally administered compound evaluated against Enterococci faecium D3HT7 strain in mice; assay type: functional
Enterococcus faecium [17] = experiment: Minimum inhibitory concentration of the orally administered compound evaluated against vancomycin resistant Enterococci faecium D3AP9 strain in mice; assay type: functional
Enterococcus faecium [18] = experiment: Minimum inhibitory concentration of the orally administered compound evaluated against vancomycin resistant Enterococci faecium D3HM3 strain in mice; assay type: functional
Enterococcus faecium [19] = experiment: Minimum inhibitory concentration of the orally administered compound evaluated against vancomycin resistant Enterococci faecium D3HM4 strain in mice; assay type: functional
Enterococcus [20] = experiment: In vitro anti-enterococcal activity against enterococci species resistant to vancomycin and teicoplanin [17]* expressed as geometric mean; assay type: functional
Enterococcus [21] = experiment: In vitro anti-enterococcal activity against enterococci species susceptible to vancomycin [26]* expressed as geometric mean; assay type: functional
pneumococci = experiment: In vitro anti-streptococcal activity against pneumococci resistant to penicillin [29]* expressed as geometric mean; assay type: functional
[22] = Minimum inhibitory concentration evaluated against pneumococci resistant to penicillin [29]*; assay type: functional
Staphylococcus aureus [23] = experiment: Minimum inhibitory concentration of the orally administered compound evaluated against Staphylococcus aureus HT-18 strain in mice; assay type: functional
Staphylococcus sp. [24] = experiment: Minimum inhibitory concentration evaluated against Staphylococcus species [91]*; assay type: functional
Procedure, shortened: (§2)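 Two-fold agar dilution MIC, in µg/mL, against Staphylococcus panels grouped by resistance phenotype (oxacillin and/or ofloxacin resistant). Per-panel values are reported as the geometric mean and MIC90 across strains; the strain count per panel is given in brackets.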

Staphylococcus sp. [25] = experiment: Minimum inhibitory concentration evaluated against Staphylococcus species resistant to ofloxacin [59]*; assay type: functional; procedure, shortened: as §2
Staphylococcus sp. [26] = experiment: Minimum inhibitory concentration evaluated against Staphylococcus species resistant to oxacillin [66]*; assay type: functional; procedure, shortened: as §2
Staphylococcus sp. [27] = experiment: Minimum inhibitory concentration evaluated against Staphylococcus species resistant to oxacillin and ofloxacin [47]*; assay type: functional; procedure, shortened: as §2
[28] = Minimum inhibitory concentration of the orally administered compound evaluated against […] PW3 strain in mice; assay type: functional
Streptococcus sp. [29] = experiment: In vitro anti-streptococcal activity against Streptococci species (viridans) [25]* expressed as geometric mean; assay type: functional
Streptococcus sp. [30] = experiment: In vitro anti-streptococcal activity against Streptococci species [38]* expressed as geometric mean; assay type: functional
Streptococcus sp. [31] = experiment: Minimum inhibitory concentration evaluated against Streptococci species (viridans) [25]*; assay type: functional
Streptococcus sp. [32] = experiment: Minimum inhibitory concentration evaluated against Streptococci species [38]*; assay type: functional
Staphylococcus aureus [33] = experiment: Minimum inhibitory concentration of the orally administered compound evaluated against Staphylococcus aureus GO3 strain in mice; assay type: functional
Staphylococcus aureus [34] = experiment: Minimum inhibitory concentration of the orally administered compound evaluated against Staphylococcus aureus GR56 strain resistant to oxacillin in mice; assay type: functional
Staphylococcus aureus [35] = experiment: Minimum inhibitory concentration of the orally administered compound evaluated against Staphylococcus aureus HT-17 strain in mice; assay type: functional
Staphylococcus sp. [36] = experiment: In vitro anti-staphylococcal activity against Staphylococcus species resistant to ofloxacin [59]* expressed as geometric mean; assay type: functional; procedure, shortened: as §2
Staphylococcus sp. [37] = experiment: In vitro anti-staphylococcal activity against Staphylococcus species resistant to oxacillin [66]* expressed as geometric mean; assay type: functional; procedure, shortened: as §2
Staphylococcus sp. [38] = experiment: In vitro anti-staphylococcal activity against Staphylococcus species resistant to oxacillin and ofloxacin[47]* expressed as geometric mean; assay type: functional; procedure, shortened: as §2
Mus musculus [39] = experiment: Protective dose of orally administered compound against intraperitoneally-induced septicaemia model (Staphylococcus aureus HT-17 strain) in murine; assay type: functional; settings: po, read-out: PD50
Procedure, shortened: (§3)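 PD50 was measured in a murine septicaemia model, with infection induced intraperitoneally with the named Gram-positive strain. Test compound was given orally and the PD50 was calculated by the probit method.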

Mus musculus [40] = experiment: Protective dose of orally administered compound against intraperitoneally-induced septicaemia model (Enterococci faecalis D2HT6 strain) in murine; assay type: functional; settings: po, read-out: PD50; procedure, shortened: as §3
Mus musculus [41] = experiment: Protective dose of orally administered compound against intraperitoneally-induced septicaemia model (Enterococci faecium D3HT7 strain ) in murine; assay type: functional; settings: po, read-out: PD50; procedure, shortened: as §3
Mus musculus [42] = experiment: Protective dose of orally administered compound against intraperitoneally-induced septicaemia model (Staphylococcus aureus GO3 strain) in murine; assay type: functional; settings: po, read-out: PD50; procedure, shortened: as §3
Mus musculus [43] = experiment: Protective dose of orally administered compound against intraperitoneally-induced septicaemia model (Staphylococcus aureus HT18) in murine; assay type: functional; settings: po, read-out: PD50; procedure, shortened: as §3
Mus musculus [44] = experiment: Protective dose of orally administered compound against intraperitoneally-induced septicaemia model (vancomycin resistant Enterococci faecium D3AP9 strain ) in murine; assay type: functional; settings: po, read-out: PD50; procedure, shortened: as §3
Mus musculus [45] = experiment: Protective dose of orally administered compound against intraperitoneally-induced septicaemia model (vancomycin resistant Enterococci faecium D3HM3 strain ) in murine; assay type: functional; settings: po, read-out: PD50; procedure, shortened: as §3
Mus musculus [46] = experiment: Protective dose of orally administered compound against intraperitoneally-induced septicaemia model (vancomycin resistant Enterococci faecium D3HM4 strain ) in murine; assay type: functional; settings: po, read-out: PD50
Procedure, shortened: (§4)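 Mice infected intraperitoneally to induce septicaemia, then given the compound by mouth. PD50 was calculated by the probit method.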

Mus musculus [47] = experiment: Protective dose of orally administered compound against intraperitoneally-induced septicaemia model (vancomycin resistant Enterococci faecium D3HT12 strain ) in murine; assay type: functional; settings: po, read-out: PD50; procedure, shortened: as §4
Mus musculus [48] = experiment: Protective dose of orally administered compound against intraperitoneally-induced septicaemia model (Staphylococcus aureus GR56 strain resistant to oxacillin) in murine; assay type: functional; settings: po, read-out: PD50; procedure, shortened: as §3
Staphylococcus sp. [49] = experiment: In vitro anti-staphylococcal activity against Staphylococcus species [91]* expressed as geometric mean; assay type: functional
Procedure, shortened: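 Two-fold agar-dilution MICs (µg/mL) were run on a panel of staphylococcal isolates and summarised as the geometric mean across strains.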

Streptococcus pyogenes [50] = experiment: Minimum inhibitory concentration of the orally administered compound evaluated against Streptococcus pyogenes A1UC1 strain in mice
Mus musculus [51] = experiment: Protective dose of orally administered compound against intraperitoneally-induced septicaemia model (Streptococcus pneumoniae PW3 strain) in murine; settings: po, read-out: PD50
Mus musculus [52] = experiment: Protective dose of orally administered compound against intraperitoneally-induced septicaemia model (Streptococcus pyogenes A1UC1 strain) in murine; settings: po, read-out: PD50
Mus musculus [53] = experiment: Protective dose of orally administered compound against intraperitoneally-induced septicaemia model (Streptococcus agalactiae B1HT3 strain) in murine; settings: po, read-out: PD50

## C#CCONC(=O)O[C@H]1[C@@H](O)[C@H](Oc2ccc3c(=O)c(/C(C)=N/OC)c(O)oc3c2C)OC2(CCCCC2)[C@@H]1OC
Enterococcus faecium [1]
  MIC: 0.15 µg/mL (≈ 0.261 µM)
Staphylococcus aureus [2]
  Ratio: 2.6
[3]
  MIC: < 0.04 µg/mL
Staphylococcus aureus [4]
  MIC: < 0.04 µg/mL
Staphylococcus aureus [5]
  MIC: 0.15 µg/mL (≈ 0.261 µM)
Streptococcus pyogenes [6]
  MIC: 0.6 µg/mL (≈ 1.04 µM)
Staphylococcus aureus [7]
  MIC: 0.6 µg/mL (≈ 1.04 µM)

## C#CCONC(=O)O[C@H]1[C@@H](O)[C@H](Oc2ccc3c(=O)c(/C(C)=N/OC)c(O)oc3c2C)OC2(CCCC2)[C@@H]1OC
[8]
  Tmax: 0.5 h
[9]
  bioavailability: 62%
[10]
  half-life: 2.5 h
[11]
  Cmax: 5400 ng/mL
Enterococcus faecium [1]
  MIC: 0.15 µg/mL (≈ 0.268 µM)
Enterococcus faecium [12]
  MIC: 0.15 µg/mL (≈ 0.268 µM)
Enterococcus [13]
  MIC90: 0.6 µg/mL (≈ 1.07 µM)
Enterococcus [14]
  MIC90: 0.3 µg/mL (≈ 0.535 µM)
Enterococcus [15]
  MIC90: 1.2 µg/mL (≈ 2.14 µM)
Enterococcus faecalis
  MIC: 0.3 µg/mL (≈ 0.535 µM)
Enterococcus faecium [16]
  MIC: 0.15 µg/mL (≈ 0.268 µM)
Enterococcus faecium [17]
  MIC: 0.6 µg/mL (≈ 1.07 µM)
Enterococcus faecium [18]
  MIC: 0.08 µg/mL (≈ 0.143 µM)
Enterococcus faecium [19]
  MIC: 0.6 µg/mL (≈ 1.07 µM)
Enterococcus [20]
  GM: 0.16
Enterococcus [21]
  GM: 0.26
Staphylococcus aureus [2]
  Ratio: 2.6
pneumococci
  GM: 0.12
[22]
  MIC90: 0.3 µg/mL (≈ 0.535 µM)
Staphylococcus aureus [23]
  MIC: < 0.04 µg/mL
Staphylococcus sp. [24]
  MIC90: 0.15 µg/mL (≈ 0.268 µM)
Staphylococcus sp. [25]
  MIC90: 0.15 µg/mL (≈ 0.268 µM)
Staphylococcus sp. [26]
  MIC90: 0.15 µg/mL (≈ 0.268 µM)
Staphylococcus sp. [27]
  MIC90: 0.15 µg/mL (≈ 0.268 µM)
[28]
  MIC: 1.2 µg/mL (≈ 2.14 µM)
Streptococcus sp. [29]
  GM: 0.59
Streptococcus sp. [30]
  GM: 0.47
Streptococcus sp. [31]
  MIC90: 1.2 µg/mL (≈ 2.14 µM)
Streptococcus sp. [32]
  MIC90: 1.2 µg/mL (≈ 2.14 µM)
Staphylococcus aureus [33]
  MIC: 0.3 µg/mL (≈ 0.535 µM)
Staphylococcus aureus [34]
  MIC: 0.08 µg/mL (≈ 0.143 µM)
Staphylococcus aureus [35]
  MIC: 0.15 µg/mL (≈ 0.268 µM)
Staphylococcus sp. [36]
  GM: 0.082
Staphylococcus sp. [37]
  GM: 0.097
Staphylococcus sp. [38]
  GM: 0.081
[3]
  MIC: < 0.04 µg/mL
Staphylococcus aureus [4]
  MIC: < 0.04 µg/mL
Streptococcus pyogenes [6]
  MIC: 0.15 µg/mL (≈ 0.268 µM)
Mus musculus [39]
  ED50: 2.8 mg/kg
Mus musculus [40]
  ED50: 10 mg/kg
Mus musculus [41]
  ED50: 112 mg/kg
Mus musculus [42]
  ED50: 7.1 mg/kg
Mus musculus [43]
  ED50: 5.6 mg/kg
Mus musculus [44]
  ED50: 44 mg/kg
Mus musculus [45]
  ED50: 32 mg/kg
Mus musculus [46]
  ED50: 77 mg/kg
Mus musculus [47]
  ED50: 40 mg/kg
Staphylococcus aureus [7]
  MIC: 1.2 µg/mL (≈ 2.14 µM)
Mus musculus [48]
  ED50: 1 mg/kg
Staphylococcus sp. [49]
  GM: 0.099
Streptococcus pyogenes [50]
  MIC: 0.15 µg/mL (≈ 0.268 µM)
Mus musculus [51]
  ED50: 8.5 mg/kg
Mus musculus [52]
  ED50: 37.6 mg/kg
Mus musculus [53]
  ED50: 27.7 mg/kg
